Results on two compounds are retold here after ChEMBL document CHEMBL1255333, “Comparison of the in vitro efficacies of moxifloxacin and amoxicillin against Listeria monocytogenes” (2008).

In experiment [1] the test system is Listeria monocytogenes. Briefly: Antibacterial activity against extracellular Listeria monocytogenes EGDe at four times of MIC by time-kill study. It is filed as functional, organism-based. A digest of the protocol:
(§1)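 EGDe inoculum of 5 x 10^8 bacteria in Mueller-Hinton broth at 37°C. Antibiotic was added at 1x, 4x, 8x or 400x MIC. Counts were done in triplicate at set times by plating serial 10-fold dilutions on BHI agar, with or without 2 µg/ml moxifloxacin, for 48 h. Results are CFU/ml, means ± SE of three experiments. Bactericidal was defined as a >3-log10 drop at 24 h.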

In experiment [2] the test system is Listeria monocytogenes. Briefly: Antibacterial activity against extracellular Listeria monocytogenes EGDe assessed as reduction in bacterial count at four times of MIC after 24 hrs by time-kill study. The class given is functional, organism-based. The essentials:
as §1

The test system of experiment [3] is Listeria monocytogenes. Briefly: Antibacterial activity against extracellular Listeria monocytogenes EGDe assessed as reduction in bacterial count at four times of MIC after 6 hrs by time-kill study. It is filed as functional. A digest of the protocol:
as §1

In experiment [4] the test system is Listeria monocytogenes. Briefly: Antibacterial activity against intracellular Listeria monocytogenes EGDe infected in bone marrow-derived BALB/c mouse macrophage assessed as reduction in bacterial count at four-eitght times of MIC after 3 hrs. It is filed as functional, organism-based. The essentials: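 Bone marrow macrophages from BALB/c mice (7-8 weeks) were differentiated for 7 days in RPMI 1640 with 10% decomplemented FCS and 10% L-cell medium, at 37°C and 10% CO2. Cells at 3 x 10^5/ml were infected for 15 min at a bacteria:macrophage ratio of 10:1, washed, and preincubated for 45 min. They were then given antibiotic for up to 24 h, lysed in 0.1% Triton X-100, and plated in triplicate. Results are CFU/well, means ± SE of three experiments.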

Experiment [5] deals with Listeria monocytogenes. Briefly: Antibacterial activity against intracellular Listeria monocytogenes EGDe infected in bone marrow-derived BALB/c mouse macrophage assessed as reduction in the formation of filopodium-like projections at >= MIC after 48 hrs by microscopy. The class given is functional, organism-based.
The subject of experiment [6] is Listeria monocytogenes. Briefly: Antibacterial activity against extracellular Listeria monocytogenes EGDe at MIC by time-kill study. The class given is functional, organism-based. The essentials: as §1
The test system of experiment [7] is Listeria monocytogenes. The experiment in a line: Antibacterial activity against extracellular Listeria monocytogenes EGDe assessed as reduction in bacterial count at eight times of MIC after 24 hrs by time-kill study. It is filed as functional, organism-based. The essentials: as §1
For experiment [8], the system named is Listeria monocytogenes. Briefly: Antibacterial activity against intracellular Listeria monocytogenes EGDe infected in bone marrow-derived BALB/c mouse macrophage assessed as prevention of bacterial release and spread of infection by preventing macrophage lysis after 24 hrs. It is filed as functional, organism-based.
The subject of experiment [9] is Listeria monocytogenes. The experiment in a line: Antibacterial activity against extracellular Listeria monocytogenes EGDe assessed as reduction in bacterial count at eight times of MIC after 6 hrs by time-kill study. The class given is functional. The essentials: as §1
Experiment [10] has as its system Listeria monocytogenes. The experiment in a line: Antibacterial activity against intracellular Listeria monocytogenes EGDe infected in bone marrow-derived BALB/c mouse macrophage assessed as changes in morphology of intracellular bacteria observed to be ghostly, chained, and elongated at >= MIC after 48 hrs by microscopy. It is filed as functional, organism-based.

The test system of experiment [11] is Listeria monocytogenes. The experiment in a line: Antibacterial activity against extracellular Listeria monocytogenes EGDe at 400 times of MIC by time-kill study. The class given is functional, organism-based. The essentials: as §1
The test system of experiment [12] is Listeria monocytogenes. Briefly: Antibacterial activity against intracellular Listeria monocytogenes EGDe infected in bone marrow-derived BALB/c mouse macrophage assessed as reduction in the number of infected macrophages after 3 hrs. It is filed as functional, organism-based. The essentials:
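Infected BALB/c bone marrow macrophages were stained with May-Grunwald-Giemsa and examined microscopically to determine the infection rate. Observations were made at 3, 6 and 24 h of exposure to antibiotic at 1x MIC or Cmax, or with no antibiotic.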

The source made the active and inactive calls.

Regarding `COc1c(N2C[C@@H]3CCCN[C@@H]3C2)c(F)cc2c(=O)c(C(=O)O)cn(C3CC3)c12` [MOXIFLOXACIN], the outcome in the experiment on Listeria monocytogenes [1], with Listeria monocytogenes [2], with Listeria monocytogenes [4], with Listeria monocytogenes [5], in the experiment on Listeria monocytogenes [7] and in the experiment with Listeria monocytogenes [8] was Active. In the experiment with Listeria monocytogenes [10], the outcome was Active. In addition, the log10CFU/ml in the experiment on Listeria monocytogenes [3] and in the experiment with Listeria monocytogenes [9] was 3 throughout. Besides, the result in the experiment on Listeria monocytogenes [6] was inactive.

For the compound `CC1(C)S[C@@H]2[C@H](NC(=O)[C@H](N)c3ccc(O)cc3)C(=O)N2[C@H]1C(=O)O`, the outcome with Listeria monocytogenes [1] and with Listeria monocytogenes [11] was Active. Also, the result in the experiment on Listeria monocytogenes [4], with Listeria monocytogenes [5], with Listeria monocytogenes [6], in the experiment on Listeria monocytogenes [12] and with Listeria monocytogenes [8] was inactive.
